According to ChEMBL document CHEMBL1157379, “Transcriptional response of Candida parapsilosis following exposure to farnesol” (2007):
Activity calls are given as the source filed them. No cut-off for these calls is given here.

Key:
Candida parapsilosis [1] = assay: Increase in CGD gene ortholog accession number orf19.1026 expression in Candida parapsilosis CLIB214 at 50 uM after 2 hrs by microarray based transcriptional profiling relative to control; format: functional
Method in brief: (§1)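 Strain CLIB214 grown overnight in YPD at 30°C, diluted to A600 0.2 in fresh YPD at 30°C. After 4 h (A600 0.8), farnesol (40 mM methanol stock) added to 50 μM final, or an equal methanol volume as control; cells harvested 2 h later. RNA was accepted only with a 28S/18S ratio of 1.6–2.2. Cy3/Cy5-dCTP-labelled cDNA was made from 25 μg total RNA. Hybridisation was to duplicate-spotted 68-mer oligo arrays (3,849 genes) at 42°C for about 16 h. Six individual comparisons.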

Candida parapsilosis [2] = assay: Decrease in CGD gene ortholog accession number orf19.5156 expression in Candida parapsilosis CLIB214 at 50 uM after 2 hrs by microarray based transcriptional profiling relative to control; format: functional
Method in brief: (§2)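 Cells in YPD at 30°C treated with 50 μM farnesol at 4 h, with a methanol control. RNA harvested 2 h later and kept only if 28S/18S ratio was 1.6–2.2 with no degradation. 25 μg total RNA oligo-dT primed and labeled with Cy3/Cy5-dCTP. Labeled cDNA hybridized about 16 h at 42°C to duplicate-spotted 68-mer oligo arrays. Six individual comparisons analyzed statistically.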

Candida parapsilosis [3] = assay: Decrease in ZCF23 gene expression in Candida parapsilosis CLIB214 at 50 uM after 2 hrs by microarray based transcriptional profiling relative to control; format: functional; method in brief: as §1
Candida parapsilosis [4] = assay: Increase in CGD gene ortholog accession number orf19.1457 expression in Candida parapsilosis CLIB214 at 50 uM after 2 hrs by microarray based transcriptional profiling relative to control; format: functional; method in brief: as §1
Candida parapsilosis [5] = assay: Increase in ACC1 gene expression in Candida parapsilosis CLIB214 at 50 uM after 2 hrs by microarray based transcriptional profiling relative to control; format: functional; method in brief: as §1
Candida parapsilosis [6] = assay: Increase in CGD gene ortholog accession number orf19.2446 expression in Candida parapsilosis CLIB214 at 50 uM after 2 hrs by microarray based transcriptional profiling relative to control; format: functional; method in brief: as §1
Candida parapsilosis [7] = assay: Increase in CGD gene ortholog accession number orf19.6117 expression in Candida parapsilosis CLIB214 at 50 uM after 2 hrs by microarray based transcriptional profiling relative to control; format: functional; method in brief: as §1
Candida parapsilosis [8] = assay: Antifungal activity against Candida parapsilosis CLIB214 assessed as growth inhibition at 50 uM added 4 hrs after […] growth within 2 hrs by cell counting method; format: functional, organism-based
Method in brief: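 C. parapsilosis CLIB214 grown overnight in YPD at 30°C, diluted to A600 0.2 in fresh YPD, grown 4 h (A600 0.8), then farnesol added at final 10, 20, 50 or 100 μM from a 40 mM methanol stock. Methanol-only controls. Growth followed by A600 or by cell counting with a particle counter.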

Candida parapsilosis [9] = assay: Antifungal activity against Candida parapsilosis CLIB214 assessed as induction of cell death at 50 uM added 4 hrs after […] growth after 2 hrs by colony counting method; format: functional
Method in brief: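 Type strain grown overnight in YPD at 30°C, diluted to A600 0.2 in YPD; farnesol (40 mM stock in methanol) added at a final 50 μM, with a methanol-only control. Viability was measured by CFU counts taken 1 h and 2 h after addition.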

Candida parapsilosis [10] = assay: Increase in ERG7 gene expression in Candida parapsilosis CLIB214 at 50 uM after 2 hrs by microarray based transcriptional profiling relative to control; format: functional
Method in brief: (§3)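 Strain grown overnight in YPD at 30°C, diluted to A600 0.2 in YPD at 30°C; farnesol (40 mM methanol stock) added at 4 h (A600 0.8), final 50 μM; methanol-only control. Cells collected 2 h later for RNA. Labelled cDNA from 25 μg total RNA (Cy3/Cy5-dCTP) hybridized to 68-mer oligo arrays at 42°C ~16 h; six individual comparisons analysed statistically.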

Candida parapsilosis [11] = assay: Decrease in CGD gene ortholog accession number orf19.7118 expression in Candida parapsilosis CLIB214 at 50 uM after 2 hrs by microarray based transcriptional profiling relative to control; format: functional; method in brief: as §1
Candida parapsilosis [12] = assay: Increase in CGD gene ortholog accession number orf19.7235 expression in Candida parapsilosis CLIB214 at 50 uM after 2 hrs by microarray based transcriptional profiling relative to control; format: functional; method in brief: as §1
Candida parapsilosis [13] = assay: Decrease in CGD gene ortholog accession number orf19.2097 expression in Candida parapsilosis CLIB214 at 50 uM after 2 hrs by microarray based transcriptional profiling relative to control; format: functional; method in brief: as §2
Candida parapsilosis [14] = assay: Increase in PDE2 gene expression in Candida parapsilosis CLIB214 at 50 uM after 2 hrs by microarray based transcriptional profiling relative to control; format: functional; method in brief: as §3
Candida parapsilosis [15] = assay: Increase in CGD gene ortholog accession number orf19.3617 expression in Candida parapsilosis CLIB214 at 50 uM after 2 hrs by microarray based transcriptional profiling relative to control; format: functional; method in brief: as §1
Candida parapsilosis [16] = assay: Increase in POT1 gene expression in Candida parapsilosis CLIB214 at 50 uM after 2 hrs by microarray based transcriptional profiling relative to control; format: functional; method in brief: as §3
Candida parapsilosis [17] = assay: Decrease in CGD gene ortholog accession number orf19.2366 expression in Candida parapsilosis CLIB214 at 50 uM after 2 hrs by microarray based transcriptional profiling relative to control; format: functional; method in brief: as §2
Candida parapsilosis [18] = assay: Increase in GLN1 gene expression in Candida parapsilosis CLIB214 by RT-PCR; format: functional, organism-based
Method in brief: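 Cultures in YPD at 30°C, diluted to A600 0.2; 50 μM farnesol (final) or methanol added at 4 h, RNA harvested 2 h later. RT-PCR: 95°C hot start 1 min 30 s, then 26 cycles (95°C 40 s, 55°C 2 min, 72°C 3 min), final 72°C 5 min; each gene signal normalized to ACT1.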

Candida parapsilosis [19] = assay: Decrease in CGD gene ortholog accession number orf19.5683 expression in Candida parapsilosis CLIB214 at 50 uM after 2 hrs by microarray based transcriptional profiling relative to control; format: functional; method in brief: as §2
Candida parapsilosis [20] = assay: Increase in CGD gene ortholog accession number orf19.966 expression in Candida parapsilosis CLIB214 at 50 uM after 2 hrs by microarray based transcriptional profiling relative to control; format: functional; method in brief: as §3
Candida parapsilosis [21] = assay: Decrease in AMO2 gene expression in Candida parapsilosis CLIB214 at 50 uM after 2 hrs by microarray based transcriptional profiling relative to control; format: functional; method in brief: as §2
Candida parapsilosis [22] = assay: Cell cycle arrest in Candida parapsilosis CLIB214 assessed as accumulation at G2/M phase at 50 uM added 4 hrs after […] growth; format: functional, organism-based
Method in brief: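 YPD culture diluted to A600 0.2 at 30°C. Farnesol added to 50 μM after 4 h. Budding cells scored by microscopy: unbudded as G1, small budded as S, large budded as G2/M. Compared with methanol controls.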

Candida parapsilosis [23] = assay: Increase in ALS2 gene expression in Candida parapsilosis CLIB214 at 50 uM after 2 hrs by microarray based transcriptional profiling relative to control; format: functional; method in brief: as §1
Candida parapsilosis [24] = assay: Increase in NIT2 gene expression in Candida parapsilosis CLIB214 at 50 uM after 2 hrs by microarray based transcriptional profiling relative to control; format: functional; method in brief: as §3
Candida parapsilosis [25] = assay: Effect on GAD1 gene expression in Candida parapsilosis CLIB214 by microarray based transcriptional profiling; format: functional, organism-based; method in brief: as §1

CC(C)=CCC/C(C)=C/CC/C(C)=C/CO [FARNESOL]
fold change (FC) (Candida parapsilosis [1]): 1.55 | fold change (FC) (Candida parapsilosis [2]): 2.02 | fold change (FC) (Candida parapsilosis [3]): 1.97 | fold change (FC) (Candida parapsilosis [4]): 1.55 | fold change (FC) (Candida parapsilosis [5]): 1.59 | fold change (FC) (Candida parapsilosis [6]): 1.59 | fold change (FC) (Candida parapsilosis [7]): 1.6 | Activity (Candida parapsilosis [8]): Active | Activity (Candida parapsilosis [9]): 20% | fold change (FC) (Candida parapsilosis [10]): 1.68 | fold change (FC) (Candida parapsilosis [11]): 1.56 | fold change (FC) (Candida parapsilosis [12]): 1.56 | fold change (FC) (Candida parapsilosis [13]): 1.53 | fold change (FC) (Candida parapsilosis [14]): 1.67 | fold change (FC) (Candida parapsilosis [15]): 1.55 | fold change (FC) (Candida parapsilosis [16]): 1.71 | fold change (FC) (Candida parapsilosis [17]): 3.21 | Activity (Candida parapsilosis [18]): Active | fold change (FC) (Candida parapsilosis [19]): 1.51 | fold change (FC) (Candida parapsilosis [20]): 1.6 | fold change (FC) (Candida parapsilosis [21]): 1.56 | Activity (Candida parapsilosis [22]): Active | fold change (FC) (Candida parapsilosis [23]): 1.61 | fold change (FC) (Candida parapsilosis [24]): 1.86 | Activity (Candida parapsilosis [25]): inactive
